We go through nine molecules from ChEMBL document CHEMBL3862004, “A Cyclic Tetrapeptide ("Cyclodal") and Its Mirror-Image Isomer Are Both High-Affinity μ Opioid Receptor Antagonists” (J Med Chem, 2016).

A short description of series [1]: Metabolic stability in rat plasma assessed as compound remaining at 37 degC measured after 15 mins by reverse-phase HPLC analysis.
Series [2] in a line: Metabolic stability in rat plasma at 37 degC measured up to 48 hrs by reverse-phase HPLC analysis. The format is ADME, cell-free. In a few lines: (§1)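 Peptide at 0.5 mg/mL in 0.01 M phosphate buffer pH 7.4 mixed 1:1 with rat plasma supernatant and incubated at 37 °C. Samples taken at 0, 5, 10, 15, 30 min and 1, 2, 3, 24, 48 h, quenched with acetonitrile and 2% TFA/water. Analysed by reversed-phase C18 HPLC; peak areas expressed as percent of initial.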

Series [3] can be described thus: Cmax in CD-1 mouse brain at 2 mg/kg, iv measured after 30 mins by LC-MS/MS analysis. The format is ADME, organism-based. Also on record: dose 2 mg/kg, route intravenous. In a few lines: (§2)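 Male CD1 mice (27 g) given 2 mg/kg iv in saline; brain and plasma sampled at 5, 15, 30, 60, 120 and 240 min. Brain homogenised in PBS pH 7.4, plasma proteins precipitated with acetonitrile/methanol (1:1). Quantitation by LC–MS/MS against internal standard, with standard curves extracted from brain homogenate and fitted by 1/x-weighted linear regression. AUCs were taken from concentration–time curves.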

Series [4] is described as follows: AUC in CD-1 mouse brain at 2 mg/kg, iv by LC-MS/MS analysis. It counts as ADME, organism-based. The settings on record: in vivo. A digest of the protocol: as §2
The nature of series [5]: AUC in CD-1 mouse plasma at 2 mg/kg, iv by LC-MS/MS analysis. It counts as ADME, organism-based. In a few lines: as §2
Series [6] deals with Delta-type opioid receptor (Mus musculus) (UniProt P32300). The experiment in a line: Partial agonist activity at delta opioid receptor in mouse vas deferens assessed as inhibition of electrically-stimulated muscle contraction. A digest of the protocol:
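Mouse vas deferens preparation. A [Leu5]enkephalin dose–response curve was run on each preparation as standard, and test IC50 values were normalised to it. Mean of three to four determinations ± SEM.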

Series [7] concerns the target Mu-type opioid receptor (Cavia porcellus) (UniProt P97266). The experiment in a line: Antagonist activity at MOR in guinea pig ileum assessed as inhibition of TAPP-induced muscle contractions. A digest of the protocol:
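Guinea pig ileum preparation. Ke was derived from the ratio of TAPP IC50 with and without a fixed antagonist concentration. Mean of three to four determinations ± SEM.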

Series [8] can be described thus: Selectivity ratio of Ki for KOR in guinea pig brain membrane to Ki for MOR in rat brain membrane. The format is cell membranes.
The species named for a further series is Rattus norvegicus. The experiment in a line: Selectivity ratio of Ki for DOR in rat brain membrane to Ki for MOR in rat brain membrane. The format is cell membranes.
Series [9] is described as follows: Metabolic stability in rat plasma assessed as compound degradation at 37 degC measured after 2 hrs by reverse-phase HPLC analysis. It counts as ADME, cell-free. The settings on record: read-out: Drug degradation. In a few lines:
as §1

In series [10] the target is Kappa-type opioid receptor (Cavia porcellus, UniProt P41144). The experiment in a line: Displacement of [3H]U69,593 from KOR in guinea pig brain membrane measured after 2 hrs. It counts as cell membranes. A digest of the protocol: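 Guinea pig brain membranes incubated 2 h at 0 °C with 0.80 nM [3H]U69,593. […] Values are the mean of three to four determinations ± SEM.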

Series [11] addresses Delta-type opioid receptor (Rattus norvegicus, UniProt P33533). The experiment in a line: Displacement of [3H]DSLET from DOR in rat brain membrane measured after 2 hrs. The format is cell membranes.
The target of series [12] is Kappa-type opioid receptor (Cavia porcellus) (UniProt P41144). The experiment in a line: Antagonist activity at KOR in guinea pig ileum assessed as inhibition of U50,488-induced muscle contractions.
Series [13] concerns the target Mu-type opioid receptor (Rattus norvegicus, UniProt P33535). The experiment in a line: Displacement of [3H]DAMGO from MOR in rat brain membrane measured after 2 hrs. The format is cell membranes.
For series [14], the target named is Mu-type opioid receptor (Cavia porcellus, UniProt P97266). The experiment in a line: Agonist activity at MOR in guinea pig ileum assessed as inhibition of electrically-stimulated muscle contractions. In a few lines: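 Isolated guinea pig ileum preparation; each preparation received a [Leu⁵]enkephalin standard dose–response curve. IC50 values came from concentration–response curves and were normalized to that standard. Values are the mean of three to four determinations ± SEM.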

Calls of active or inactive are those of the source. The rule behind the calls is not given here. Some results are limits rather than exact numbers.

Delta-type opioid receptor (Mus musculus), sequence (P32300 whole entry): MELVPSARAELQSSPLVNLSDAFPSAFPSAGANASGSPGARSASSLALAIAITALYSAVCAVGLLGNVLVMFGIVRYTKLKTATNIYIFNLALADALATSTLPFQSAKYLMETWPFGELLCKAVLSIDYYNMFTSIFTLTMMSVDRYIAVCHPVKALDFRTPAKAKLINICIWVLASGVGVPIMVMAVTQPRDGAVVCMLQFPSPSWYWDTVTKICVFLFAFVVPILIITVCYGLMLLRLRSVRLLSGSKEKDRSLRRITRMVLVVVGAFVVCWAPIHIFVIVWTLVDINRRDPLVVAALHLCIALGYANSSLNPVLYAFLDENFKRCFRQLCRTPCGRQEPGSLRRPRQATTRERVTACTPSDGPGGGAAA
Mu-type opioid receptor (Cavia porcellus), sequence (P97266 whole entry): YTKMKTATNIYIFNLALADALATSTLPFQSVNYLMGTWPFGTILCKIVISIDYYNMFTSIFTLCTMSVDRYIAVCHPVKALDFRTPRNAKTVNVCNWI
Delta-type opioid receptor, sequence (P33533 whole entry): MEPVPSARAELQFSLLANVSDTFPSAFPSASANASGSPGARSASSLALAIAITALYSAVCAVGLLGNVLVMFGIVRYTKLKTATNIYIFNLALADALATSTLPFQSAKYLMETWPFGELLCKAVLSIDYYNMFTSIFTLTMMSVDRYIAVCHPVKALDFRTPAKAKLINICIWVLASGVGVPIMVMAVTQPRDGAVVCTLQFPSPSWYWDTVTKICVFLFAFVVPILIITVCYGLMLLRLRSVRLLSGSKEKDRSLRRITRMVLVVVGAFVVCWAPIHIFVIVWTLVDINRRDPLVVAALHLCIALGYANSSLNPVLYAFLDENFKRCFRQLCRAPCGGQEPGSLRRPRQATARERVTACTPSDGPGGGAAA
Kappa-type opioid receptor, sequence (P41144 whole entry): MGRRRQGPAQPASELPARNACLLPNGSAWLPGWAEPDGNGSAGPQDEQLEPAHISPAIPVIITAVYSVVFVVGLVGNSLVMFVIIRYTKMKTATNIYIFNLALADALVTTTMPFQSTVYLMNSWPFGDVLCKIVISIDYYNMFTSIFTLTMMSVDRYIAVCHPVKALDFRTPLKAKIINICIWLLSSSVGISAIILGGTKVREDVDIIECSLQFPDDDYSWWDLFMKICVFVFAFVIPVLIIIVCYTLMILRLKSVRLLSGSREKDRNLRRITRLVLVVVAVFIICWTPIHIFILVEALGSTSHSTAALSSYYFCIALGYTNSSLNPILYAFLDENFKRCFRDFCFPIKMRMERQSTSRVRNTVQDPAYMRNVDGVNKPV
Mu-type opioid receptor (Cavia porcellus, UniProt P97266), sequence (P97266 whole entry): as the sequence (P97266 whole entry) above
Mu-type opioid receptor (Rattus norvegicus, UniProt P33535), sequence (P33535 whole entry): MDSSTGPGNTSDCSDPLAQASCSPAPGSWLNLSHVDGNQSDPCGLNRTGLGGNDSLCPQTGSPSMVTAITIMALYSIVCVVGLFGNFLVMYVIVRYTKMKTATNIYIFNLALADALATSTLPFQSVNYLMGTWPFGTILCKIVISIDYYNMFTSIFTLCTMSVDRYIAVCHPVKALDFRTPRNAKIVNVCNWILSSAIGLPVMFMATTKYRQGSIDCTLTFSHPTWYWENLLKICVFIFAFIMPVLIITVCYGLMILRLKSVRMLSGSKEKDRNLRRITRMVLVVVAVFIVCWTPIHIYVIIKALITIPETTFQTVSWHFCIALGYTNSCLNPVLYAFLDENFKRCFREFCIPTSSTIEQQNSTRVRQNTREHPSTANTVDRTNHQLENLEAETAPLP
Kappa-type opioid receptor (Cavia porcellus), sequence (P41144 whole entry): as the sequence (P41144 whole entry) above

Consider `CC(C)C[C@H](NC(=O)[C@H](Cc1ccccc1)NC(=O)CNC(=O)CNC(=O)[C@@H](N)Cc1ccc(O)cc1)C(=O)O` [ENKEPHALIN], for which, in series [1], the amount remaining at 0.25 h was less than 15%.

For the molecule `Cc1cc(O)cc(C)c1C[C@@H]1NC(=O)[C@H](CCCCN)NC(=O)[C@H](Cc2ccccc2)NC(=O)[C@@H](CCCNC(=N)N)NC1=O`, the Stability entry in [2] was “Stable”. This molecule returned a Cmax in series [3] of 0.6 ng/g. For the same molecule, the results for the AUC in series [4] and in series [5] were 0.052 µg·min/g and 0.505 ng·h/mL, respectively.

`Cc1cc(O)cc(C)c1C[C@@H]1NC(=O)C(CCCN)NC(=O)[C@H](Cc2ccccc2)NC(=O)[C@@H](CCCNC(=N)N)NC1=O` (stereo partly drawn): the result in [6] was Active. Besides, the Ke in series [7] worked out at 16.8 nM.

For the molecule `Cc1cc(O)cc(C)c1C[C@@H]1NC(=O)[C@H](CCCCN)NC(=O)[C@H](Cc2ccccc2)NC(=O)[C@@H](CCCNC(N)=O)NC1=O`, the Ratio Ki turned out to be 165 in series [8] and 52 in the series listed under Rattus norvegicus.

Turning to `C[C@@H](O)[C@H](NC(=O)[C@H]1NC(=O)[C@H]([C@@H](C)O)NC(=O)[C@H](CCCN)NC(=O)[C@@H](Cc2c[nH]c3ccccc23)NC(=O)[C@H](Cc2ccc(O)cc2)NC(=O)[C@@H](NC(=O)[C@H](N)Cc2ccccc2)CSSC1(C)C)C(N)=O`, the metabolised at 2 h in series [9] was determined as 25%. Also, the results for the inhibition constant (Ki) in series [10] and in series [11] were 14900 nM and 258 nM, respectively. Further, the result in series [6] was Active.

For the molecule `Cc1cc(O)cc(C)c1C[C@@H]1NC(=O)[C@H](CCCCN)NC(=O)[C@H](Cc2ccccc2)NC(=O)[C@@H](CCCCNC(=N)N)NC1=O`, the Ratio Ki in series [8] came to 23; in the series filed under Rattus norvegicus it was 25. In addition, the result in series [6] was Active.

Turning to `Cc1cc(O)cc(C)c1C[C@@H]1NC(=O)C[C@H](CCCCN)NC(=O)[C@H](Cc2ccccc2)NC(=O)[C@@H](CCCNC(=N)N)NC1=O`, the results for the Ratio Ki (in [8]; in the series filed under Rattus norvegicus) were 6 and 135, respectively. The Ki in [10] was 0.786 nM; on Mu-type opioid receptor [13], 0.124 nM; in series [11] it was 16.7 nM. The Ke was 18.2 nM in [12] and 10.5 nM in series [7].

On to `Cc1cc(O)cc(C)c1C[C@@H]1NC[C@H](CCCCN)NC(=O)[C@H](Cc2ccccc2)NC(=O)[C@@H](CCCNC(=N)N)NC1=O`, for which the Ratio Ki in series [8] is 7; in the series filed under Rattus norvegicus it was 47. For the same molecule, the result in series [6] was Active. The IC50 on Mu-type opioid receptor [14] stood at 2510 nM.

As to `CCCC[C@@H]1NC(=O)[C@H](Cc2ccccc2)NC(=O)[C@@H](CCCNC(=N)N)NC(=O)[C@H](Cc2c(C)cc(O)cc2C)NC1=O`, the result in series [6] was Active.
